In ChEMBL document CHEMBL1782048, “Novel 1-(2-aminopyrazin-3-yl)methyl-2-thioureas as potent inhibitors of mitogen-activated protein kinase-activated protein kinase 2 (MK-2)” (Bioorg Med Chem Lett, 2009):
pIC50: −log10 of the molar value.

What was measured:
[1] = target: MAP kinase-activated protein kinase 2 (Homo sapiens, UniProt P49137); assay: Inhibition of MK2 using biotin-LCAYSRALSRQLSSGVSEIRH substrate
[2] = Half life in rat; format: ADME, organism-based; settings: in vivo
THP-1 = assay: Inhibition of LPS-induced TNFalpha production in human THP1 cells after 4 hrs by ELISA; settings: THP-1, 4 h
[3] = target: Ribosomal protein S6 kinase alpha-5 (Homo sapiens) (UniProt O75582); assay: Inhibition of RPS6KA5 at 10 uM
[4] = Inhibition of AMPK at 10 uM
Rattus norvegicus = species on record: Rattus norvegicus; assay: Normalized AUC in rat; format: ADME, organism-based; settings: in vivo
[5] = target: Ribosomal protein S6 kinase alpha-1 (Homo sapiens) (UniProt Q15418); assay: Inhibition of RPS6KA1 at 10 uM
[6] = Oral bioavailability AUC in rat; format: ADME, organism-based; settings: in vivo
Mus musculus = assay: Antiinflammatory activity in BALB/c mouse assessed as inhibition of LPS-stimulated TNFalpha production at 10 mg/kg, iv after 1.5 hrs; format: functional
How it was run: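 Female Balb/c mice, 12 weeks old, dosed iv at 10 mg/kg in DMSO/Cremophor/saline (or vehicle alone) just before injection of 10 µg/mouse LPS (E. coli serotype 0111:B4) plus 800 mg/kg D-galactosamine in saline. Animals euthanized 90 min later; plasma TNF measured by ELISA.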

[7] = Clearance in rat; format: ADME, organism-based; settings: in vivo
[8] = target: T1, MAP kinase-activated protein kinase 5 (Homo sapiens) (UniProt Q8IW41); assay: Inhibition of MK5 at 1 uM
T1 sequence (whole entry): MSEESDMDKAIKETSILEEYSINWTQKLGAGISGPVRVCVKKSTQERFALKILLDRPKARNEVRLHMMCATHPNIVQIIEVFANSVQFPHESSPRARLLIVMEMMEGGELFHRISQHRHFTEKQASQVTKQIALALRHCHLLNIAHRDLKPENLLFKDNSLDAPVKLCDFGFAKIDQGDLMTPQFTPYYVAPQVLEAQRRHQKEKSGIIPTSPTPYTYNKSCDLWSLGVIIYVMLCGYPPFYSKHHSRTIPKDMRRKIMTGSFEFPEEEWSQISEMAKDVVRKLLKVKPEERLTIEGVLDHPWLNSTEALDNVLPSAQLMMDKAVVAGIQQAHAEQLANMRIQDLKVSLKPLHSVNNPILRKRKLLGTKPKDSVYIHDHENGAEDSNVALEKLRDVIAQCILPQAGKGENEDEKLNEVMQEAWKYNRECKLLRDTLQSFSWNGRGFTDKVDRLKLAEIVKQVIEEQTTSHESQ

Chain of MAP kinase-activated protein kinase 2 (P49137 whole entry): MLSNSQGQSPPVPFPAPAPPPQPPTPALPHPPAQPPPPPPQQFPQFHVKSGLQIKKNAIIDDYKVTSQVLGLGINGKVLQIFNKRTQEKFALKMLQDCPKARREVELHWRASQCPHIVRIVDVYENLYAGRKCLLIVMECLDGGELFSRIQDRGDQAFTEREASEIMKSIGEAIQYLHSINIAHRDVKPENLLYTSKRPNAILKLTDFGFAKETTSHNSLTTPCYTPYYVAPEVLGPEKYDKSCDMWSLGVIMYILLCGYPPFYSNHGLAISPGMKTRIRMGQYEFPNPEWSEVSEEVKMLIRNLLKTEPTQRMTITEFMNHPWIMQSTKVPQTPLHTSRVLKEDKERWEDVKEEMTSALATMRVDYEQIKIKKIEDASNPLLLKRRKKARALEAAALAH
Chain of Ribosomal protein S6 kinase alpha-5 (Homo sapiens) (O75582 whole entry, looked up): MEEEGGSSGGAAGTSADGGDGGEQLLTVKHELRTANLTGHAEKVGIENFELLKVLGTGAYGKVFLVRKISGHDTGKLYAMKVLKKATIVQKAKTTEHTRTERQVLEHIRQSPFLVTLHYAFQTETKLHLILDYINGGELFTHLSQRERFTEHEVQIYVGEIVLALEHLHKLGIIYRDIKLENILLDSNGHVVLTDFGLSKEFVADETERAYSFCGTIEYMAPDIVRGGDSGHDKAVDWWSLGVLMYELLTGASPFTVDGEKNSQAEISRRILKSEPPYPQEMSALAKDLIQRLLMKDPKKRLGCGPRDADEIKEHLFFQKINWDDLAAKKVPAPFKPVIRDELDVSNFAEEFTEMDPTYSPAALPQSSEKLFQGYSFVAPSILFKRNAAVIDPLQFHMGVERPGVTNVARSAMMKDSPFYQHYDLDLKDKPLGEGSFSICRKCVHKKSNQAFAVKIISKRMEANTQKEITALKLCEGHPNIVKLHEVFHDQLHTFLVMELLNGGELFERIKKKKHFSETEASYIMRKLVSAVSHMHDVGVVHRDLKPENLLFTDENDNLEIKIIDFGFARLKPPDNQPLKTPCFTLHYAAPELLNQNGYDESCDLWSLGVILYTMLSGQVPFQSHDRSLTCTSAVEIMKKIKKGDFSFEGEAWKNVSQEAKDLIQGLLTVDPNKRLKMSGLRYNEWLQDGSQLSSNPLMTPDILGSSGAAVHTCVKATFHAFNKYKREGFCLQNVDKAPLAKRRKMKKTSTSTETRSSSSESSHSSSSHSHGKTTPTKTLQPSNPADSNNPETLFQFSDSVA
Chain of Ribosomal protein S6 kinase alpha-1 (Homo sapiens) (Q15418 whole entry): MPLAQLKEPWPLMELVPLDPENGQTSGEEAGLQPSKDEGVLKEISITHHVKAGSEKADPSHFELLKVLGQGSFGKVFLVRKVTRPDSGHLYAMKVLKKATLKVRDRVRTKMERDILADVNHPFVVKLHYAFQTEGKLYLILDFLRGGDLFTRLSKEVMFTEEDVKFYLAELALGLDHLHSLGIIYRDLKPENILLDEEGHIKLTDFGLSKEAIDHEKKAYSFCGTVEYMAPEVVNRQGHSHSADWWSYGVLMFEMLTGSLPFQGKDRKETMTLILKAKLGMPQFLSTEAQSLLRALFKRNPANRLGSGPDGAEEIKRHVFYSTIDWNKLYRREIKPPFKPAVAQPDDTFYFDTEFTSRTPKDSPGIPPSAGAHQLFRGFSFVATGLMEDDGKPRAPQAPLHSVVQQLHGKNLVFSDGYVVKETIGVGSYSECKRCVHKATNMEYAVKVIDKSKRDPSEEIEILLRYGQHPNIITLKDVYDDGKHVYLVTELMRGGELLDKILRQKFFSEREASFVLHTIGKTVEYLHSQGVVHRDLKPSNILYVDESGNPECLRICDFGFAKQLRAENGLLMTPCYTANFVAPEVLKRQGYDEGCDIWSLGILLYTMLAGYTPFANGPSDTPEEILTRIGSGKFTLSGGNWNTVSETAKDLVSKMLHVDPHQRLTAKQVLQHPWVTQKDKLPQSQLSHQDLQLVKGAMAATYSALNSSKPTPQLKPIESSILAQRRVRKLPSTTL

SMILES	pIC50 [1]	other results
CC(C)(C)NC(=S)NCc1nc(Cl)cnc1N	5.60	
Nc1ncc(Cl)nc1CNC(=S)NC1CCCCCC1	4.46	
CCCc1cnc(N)c(CNC(=S)Nc2ccc(NC(=O)OC(C)(C)C)cc2)n1	7.35	half-life [2]: 48 min; pIC50 (THP-1): 5.52; inhibition [3]: > 70%; inhibition [4]: > 70%; AUC/dose (Rattus norvegicus): 3.3 µM·kg·h/mg; inhibition [5]: > 70%; bioavailability [6]: 19%; inhibition in vivo at 10 mg/kg (Mus musculus): 62%; clearance [7]: 0.15 L/h/kg
Cc1cnc(N)c(CNC(=S)Nc2ccc(NC(=O)Oc3ccccc3)cc2)n1	6.14	
Nc1ccc(NC(=S)NCc2nc(Cl)cnc2N)cc1	5.70	
Cc1cnc(N)c(CNC(=S)Nc2ccc(NC(=O)c3ccccc3)cc2)n1	6.24	
CCOc1nc(N)c(CNC(=S)Nc2ccccc2)nc1Cl	< 4.30	
Nc1ncc(Cl)nc1CNC(=S)NC1CCCC1	4.28	
Cc1ccccc1NC(=S)NCc1nc(Cl)cnc1N	5.44	
CCc1cnc(N)c(CNC(=S)Nc2ccc(NC(=O)OC(C)(C)C)cc2)n1		pIC50 (THP-1): 5.40
CCCCc1cnc(N)c(CNC(=S)Nc2ccc3[nH]c(=O)oc3c2)n1		pIC50 (THP-1): 5.42
Nc1ncc(Cl)nc1CNC(=S)NCCc1ccccc1	< 4.30	
Cc1cnc(N)c(CNC(=S)Nc2ccc3oc(=O)[nH]c3c2)n1	4.85	
Nc1ncc(Cl)nc1CNC(=S)Nc1ccc(Cl)c(Cl)c1	4.40	
Cc1cnc(N)c(CNC(=S)Nc2ccc3c(c2)[nH]c(=O)n3C)n1	< 4.70	
Cc1ccc(NC(=S)NCc2nc(Cl)cnc2N)cc1	5.57	
CC(C)(C)NC(=O)Nc1ccc(NC(=S)NCc2nc(C3CC3)cnc2N)cc1		pIC50 (THP-1): 5.85
Cc1cnc(N)c(CNC(=S)Nc2ccc3c(c2)CC(=O)N3)n1	4.57	
CN(C)c1nc(N)c(CNC(=S)Nc2ccccc2)nc1Cl	< 4.30	
Nc1ncc(C(F)(F)F)nc1CNC(=S)Nc1ccccc1	< 4.30	
Cc1cnc(N)c(CNC(=S)Nc2ccc3[nH]c(=O)[nH]c3c2)n1	4.82	
Nc1ncc(Cl)nc1CNC(=S)Nc1ccccc1Cl	5.96	

SMILES	pIC50 [1]	other results
Cc1cccc(NC(=S)NCc2nc(Cl)cnc2N)c1	5.03	
CSc1nc(N)c(CNC(=S)Nc2ccccc2)nc1Cl	< 4.30	
Nc1ncc(Cl)nc1CNC(=S)Nc1cccc2ccccc12	5.49	
Cc1cnc(N)c(CNC(=S)Nc2ccc(NC(=O)Cc3ccccc3)cc2)n1	5.42	
Nc1ncc(Cl)nc1CNC(=S)NC(=O)c1ccccc1	4.04	
Nc1ncc(Cl)nc1CNC(=S)Nc1cccc(Cl)c1	4.95	
Nc1ncc(Cl)nc1CNC(=S)Nc1ccccc1F	5.70	
Nc1ncc(Cl)nc1CNC(=S)NC1CC1	4.92	
Cc1cnc(N)c(CNC(=S)Nc2ccc3[nH]c(=O)sc3c2)n1	4.82	
Nc1ncc(Cl)nc1CNC(=S)Nc1ccccc1-c1ccccc1	< 4.70	
CC(C)(C)OC(=O)Nc1ccc(NC(=S)NCc2nc(C3CC3)cnc2N)cc1		pIC50 (THP-1): 5.49
CC(C)NC(=S)NCc1nc(Cl)cnc1N	4.89	
Nc1ncc(C2CC2)nc1CNC(=S)Nc1ccc2[nH]c(=O)oc2c1	7.82	pIC50 (THP-1): 5.77; inhibition in vivo at 10 mg/kg (Mus musculus): 75%
Nc1ncc(Cl)nc1CNC(=S)Nc1ccc(Cl)cc1	5.43	
Nc1ncc(Cl)nc1CNC(=S)NCc1ccccc1	4.44	
CCCc1cnc(N)c(CNC(=S)Nc2ccc3[nH]c(=O)oc3c2)n1		half-life [2]: 18 min; pIC50 (THP-1): 6.12; AUC/dose (Rattus norvegicus): 0.3 µM·kg·h/mg; inhibition [8]: > 70%; bioavailability [6]: 8%; inhibition in vivo at 10 mg/kg (Mus musculus): 70%; clearance [7]: 0.774 L/h/kg
Nc1ncc(Cl)nc1CNC(=S)Nc1ccc(-n2cnnn2)cc1	< 4.40	
CCN(CC)CCCNC(=S)NCc1nc(Cl)cnc1N	< 4.30	
Nc1ncc(Cl)nc1CNC(=S)Nc1cc(Cl)cc(Cl)c1	4.57	
Nc1ncc(Cl)nc1CNC(=S)Nc1ccc(Cl)cc1Cl	5.37	
Nc1ncc(Cl)nc1CNC(=S)Nc1ccc(Br)cc1	5.51	
